Compounds with a hit are over-represented: about 1.8% of the library has one in this group of screens.
MC4R ag barr – MC4R agonists recruiting beta-arrestin, primary screen, cell-based, luminescence, agonist arm of biased-ligand search. U2OS MC4R beta-arrestin complementation; percent of melanotan II response, DMSO zero. activation, % at 8.9 µM. AID 540308, 2011. 360,000 tested, 0.98% active;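 active = activation above a per-plate cutoff, the mean activation of sample wells on that plate plus 3 SD, cut at about 8% in these data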
AI-2 QS modul – Vibrio harveyi AI-2 quorum sensing modulators, primary screen, JMH597 strain, luminescence/OD600 ratio; Vibrio harveyi JMH597 AI-2 luminescence/OD600 ratio, 9 h; hits give low values; strain lacks LuxN and CqsS sensors; 0 = neutral-control median; activity change, % at 7.5 µM; 300,000 tested, 0.4% active; in the data active = activity change below about -75%, passing the limit was not always enough;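 also: luminescence divided by OD600 gain over 9 h not by final OD600 alone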
NTR1 ag – agonists of human NTR1, primary screen, imaging, U2OS cells, beta-arrestin-GFP, high content | AID 493036, 2011 | NTR1-U2OS beta-arrestin-GFP spot imaging, agonist mode | Neurotensin receptor type 1 (Homo sapiens), P30989 | 330,000 tested, 0.17% active | activation, % at 20 µM;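 active = activation at or above 40% of the spot to cytoplasm intensity ratio, with at least 20 cells analyzed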
Target sequence (P30989 whole entry, looked up): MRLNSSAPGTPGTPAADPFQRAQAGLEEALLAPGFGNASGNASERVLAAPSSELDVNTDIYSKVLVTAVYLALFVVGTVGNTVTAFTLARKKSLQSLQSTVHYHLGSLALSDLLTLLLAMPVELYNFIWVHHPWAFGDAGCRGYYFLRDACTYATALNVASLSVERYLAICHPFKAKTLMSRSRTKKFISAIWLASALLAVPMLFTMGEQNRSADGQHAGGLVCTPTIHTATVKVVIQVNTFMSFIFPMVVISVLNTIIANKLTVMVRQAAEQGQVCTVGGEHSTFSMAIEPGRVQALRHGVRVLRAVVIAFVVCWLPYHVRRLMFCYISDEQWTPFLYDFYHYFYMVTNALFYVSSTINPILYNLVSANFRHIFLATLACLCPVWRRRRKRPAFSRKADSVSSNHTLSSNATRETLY
MC4R antag cAMP – MC4R antagonists of cAMP signaling, primary screen, cell-based, TR-FRET, antagonist arm of biased-ligand search; Melanocortin receptor 4 (Homo sapiens), P32245; MC4R-expressing cells, MTII-stimulated cAMP, LANCE TR-FRET; inhibition, % at 6.5 µM; 360,000 tested, 0.48% active; AID 540295, 2011;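 active = inhibition above its plate's cutoff, the mean of tested wells on that plate plus 3 SD, cut at about 29% in these data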
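Material: human MC4R-expressing U2OS cells. Probe or stimulus: Melanotan II challenge. Dosing: 6.5 µM single dose. Times: 30-min compound, 1-h challenge, 1-h detection, room temperature. Technique: TR-FRET with Eu-cAMP and labeled anti-cAMP, 671 nm. Replication: singlicate.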
MC4R barr ag – MC4R beta-arrestin agonists, retest, confirmation, cell-based, luminescence, U2OS; U2OS MC4R beta-arrestin recruitment; scaled DMSO 0%, Melanotan II 100%; 2,400 tested, 31% active; shares compounds with MC4R ag barr; activation, % at 8.9 µM; AID 602192, 2012;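 active = mean activation across replicates above the hit cutoff set in the earlier primary screen, cut at about 8% in these data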
MOR-DOR barr ag – agonists of MOR-DOR heterodimerization, counter-screen for MC4R biased agonist project, cell-based, luminescence; AID 602194, 2012; 2,400 tested, 5.8% active; shares compounds with MC4R ag barr; activation, % at 9.2 µM; U2OS PathHunter beta-arrestin, beta-gal luminescence; percent of deltorphin B response, DMSO zero;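 active = mean activation across replicates exceeds the hit threshold derived in the earlier primary screen, cut at about 18% in these data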
Large screens that a line does not name were inactive (follow-up assays come after a bar, where shown).

S=C(NCc1cccs1)Nc1cccc(Cl)c1	none
COc1ccc(NC(=O)c2cc(-c3cc(F)ccc3OC)n[nH]2)c(OC)c1	none (no result: AI-2 QS modul, NTR1 ag)
COc1ccc2c(-c3ccc(OCCN4CCCCC4)cc3)c(-c3ccccc3OC)sc2c1	none (no result: AI-2 QS modul)
COc1ccc(C2CC(=O)CCN2S(=O)(=O)c2ccc(C)cc2)cc1 (stereo not given)	none (no result: AI-2 QS modul, NTR1 ag)
O=C(CC1SC(N2CCCC2)=NC1=O)Nc1ccc(C(=O)N2CCN(c3cccc(Cl)c3)CC2)cc1 (stereo not given)	none
CN(C)CCCN(C(=O)CCc1ccccc1)c1nc2ccc(Cl)cc2s1	MC4R ag barr 11 | MC4R barr ag 31 | MOR-DOR barr ag inactive
Cc1cc(C)nc(Nc2nc(C(N)Cc3ccc(C(F)(F)F)cc3)cs2)n1 (stereo not given)	MC4R ag barr 10.5 (no result: AI-2 QS modul, NTR1 ag) | MC4R barr ag 25.7 | MOR-DOR barr ag inactive
Cc1ccc(NC(=O)C(C)c2ccc(-c3ccccc3)c(F)c2)c(C)c1 (stereo not given)	MC4R ag barr 9.6 | MC4R barr ag inactive | MOR-DOR barr ag inactive
COc1ccc(NC(=O)C2(C)Cc3c(-c4ccc(NC(C)=O)cc4)ccnc3O2)cc1OC (stereo not given)	none (no result: AI-2 QS modul, NTR1 ag)
Cc1cccc(N2CCN(C(=S)Nc3ccc4nc(N5CCN(C)CC5)cc(C)c4c3)CC2C)c1 (stereo not given)	MC4R ag barr 13.6 | MC4R barr ag inactive | MOR-DOR barr ag inactive
Cc1ccc([N+](=O)[O-])cc1NC(=O)c1ccc(CSc2ccccc2)cc1	MC4R ag barr 13.6 | MC4R barr ag inactive | MOR-DOR barr ag inactive
Cc1cccc(C)c1OC(=O)CSc1nnc(-c2ccccc2O)o1	MC4R ag barr 54.4 (no result: AI-2 QS modul) | MC4R barr ag 8.2 | MOR-DOR barr ag inactive
Nc1nc(-c2ccccc2)nc(-c2ccccc2O)n1	none
Cc1sc2nc(SCC(=O)Nc3ccccc3F)[nH]c(=O)c2c1C	MC4R ag barr 11.8 | MC4R barr ag inactive | MOR-DOR barr ag inactive
Cc1ccc(Cn2ccc(NC(=O)c3nn(C)cc3Cl)n2)cc1	none
CN(Cc1ccccc1)C1CCN(Cc2ccccc2[N+](=O)[O-])CC1	none (no result: NTR1 ag)
COc1cc(-c2cc(NC=O)c3ncc(-c4ccc(F)cc4)n3c2)cc(OC)c1OC	none (no result: AI-2 QS modul, NTR1 ag)
O=C(COC(=O)CNS(=O)(=O)c1c(F)cccc1F)NC(=O)NC1CCCCC1	none (no result: AI-2 QS modul)
Cc1cc(N2CCN(C)CC2)nc2ccc(NC(=S)N3CCN(c4cccc(Cl)c4)CC3)cc12	none
O=C(C1CCC1)N1CCN(S(=O)(=O)c2ccc(Br)cc2Cl)CC1	none
C/C=C\C=C/C(=O)Nc1cccc(C2=NOC3(C2)C[C@@H](C(N)=O)N(C(=O)COc2ccc(Cl)cc2)C3)c1 (stereo not given in full)	none
Cc1ccc(SCc2ccc(C(=O)Nc3cccc([N+](=O)[O-])c3C)cc2)cc1	MC4R ag barr 23.0 | MC4R barr ag inactive | MOR-DOR barr ag inactive
Nc1ccc(-c2cc(NC=O)c3ncc(-c4cccc(C(F)(F)F)c4)n3c2)cn1	MC4R ag barr 11 (no result: AI-2 QS modul, NTR1 ag) | MC4R barr ag inactive | MOR-DOR barr ag inactive
COc1cc(-c2cnc3c(NC=O)cc(-c4cccc(C(F)(F)F)c4)cn23)cc(OC)c1OC	MC4R ag barr 18 (no result: AI-2 QS modul, NTR1 ag) | MC4R barr ag inactive | MOR-DOR barr ag inactive
O=C(CCCCCn1c(=S)[nH]c2ccc(N3CCOCC3)cc2c1=O)NCc1ccc2c(c1)OCO2	MC4R ag barr 13 | MC4R barr ag inactive | MOR-DOR barr ag inactive
CC(=O)c1cccc(NC(=O)C(C)OC(=O)c2cccc(S(=O)(=O)N3CCN(C)CC3)c2)c1 (stereo not given)	none (no result: AI-2 QS modul)
NC(Cc1ccc(C(F)(F)F)cc1)c1csc(Nc2nccc(C(F)(F)F)n2)n1 (stereo not given)	MC4R ag barr 14.8 (no result: AI-2 QS modul, NTR1 ag) | MC4R barr ag 17.2 | MOR-DOR barr ag inactive
O=C(CCl)NC(Cc1ccccc1)C(=O)OCC(=O)c1ccc(-c2ccccc2)cc1 (stereo not given)	MC4R ag barr 14.4 (no result: AI-2 QS modul, NTR1 ag) | MC4R barr ag inactive | MOR-DOR barr ag inactive
COC(=O)Nc1ccc(S(=O)(=O)N2CCCC(C(=O)NCC3CCCO3)C2)cc1 (stereo not given)	none (no result: AI-2 QS modul)

From PubChem BioAssay
